HUVEC inhibit = blocks proliferation of human endothelial cells | actives 1.1% (n = 86,000) | HUVEC proliferation, CellTiter-Glo luminescence, 72 h; active compounds read low | viability, % at 10 µM (by protocol);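 active = viability at or below 30%; inactive = viability above 30%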;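 note: 100% = median luminescence of DMSO-only cell control wells on each plate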
HCT116 bCat-KO = beta-catenin-lacking colon tumor cell growth suppression. HCT116 beta-catenin knockout viability, CellTiter-Glo, 60 h; active compounds read low. actives 1.5% (n = 140,000). viability, % at 10 µM;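 active = viability at or under a set limit, the compound median less 4 SD, cut at about 6% in these data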;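 note: 0% = Hyamine 1622 control at 20 µM and 100% = untreated cell control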
H69AR growth 86K = growth inhibitors of human H69AR lung tumor cells. H69AR lung tumor viability, ATP luminescence, 72 h; active compounds read low. viability, % at 10 µM. actives 6% (n = 85,000). AID 598;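 active = viability at or below 40%; inactive = viability above 40%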;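 note: multidrug resistant small cell line overexpressing MRP-1 efflux transporter; 100% = mean luminescence of untreated control wells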
Fibroblast inh = blocks proliferation of human lung fibroblasts; LL 47 human lung fibroblast viability, ATP luminescence; active compounds read low; viability, % at 10 µM; actives 1.1% (n = 85,000); AID 719;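 active = viability at or below 50% in the single dose screen; inactive = viability above 50%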;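 note: compound exposure lasted 72 h before the ATP readout; 100% = median luminescence of untreated cell-only wells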
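test system = LL 47 human lung fibroblasts | amount = 1,150 fibroblasts seeded per well | medium = 15% FBS in IMEM | times = overnight cell rest, 72 h compound treatment at 37 °C | measured by = CellTiter-Glo luminescence measuring cellular ATP | read-out = viability percentage against median untreated-cell control | benchmarks = cell-only wells, no compound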
HCT116 PTEN-null = PTEN-deleted cell growth suppression | viability, % at 10 µM | actives 1.2% (n = 140,000) | HCT116 PTEN-null viability, CellTiter-Glo, 60 h; active compounds read low | AID 827;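 active = viability at or below a set limit, 4 SD under the median of all tested compounds, cut at about 3.7% in these data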;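 note: PTEN knockout HCT116 line with beta catenin targeted HCT116 as companion control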
Numbers without * were called inactive; nt = no result shown. This is one part of a sample in which hits are shown more often than they occur.

SMILES | HUVEC inhibit | HCT116 bCat-KO | H69AR growth 86K | Fibroblast inh | HCT116 PTEN-null
COc1cc(C(Nc2ccccn2)c2ccc3ccc(C)nc3c2O)cc(OC)c1O (configuration not stated) | 14* | 2.9* | 0.3* | 38* | 2.5*
Cc1nn(Cc2ccccc2)c(=O)n1N(C)c1ncc(C(F)(F)F)cc1Cl | 103 | 91 | 91 | 106 | 102
COc1ccc(CC(=O)NCc2cn3ccsc3n2)cc1 | 102 | 92 | 1.0* | 98 | 98
CCCCc1nc2ccccc2c(=O)n1NC(=O)c1c(O)c2c(n(CC(C)C)c1=O)CCCC2 | 113 | 42 | 9.7* | 76 | 44
CC1(C)Cc2c(C#N)c(OCC(=O)c3ccc(Cl)cc3)nc(-c3ccoc3)c2CO1 | 76 | 64 | 50 | 39* | 76
OCCNc1c2ccccc2nc2c(F)c(F)c(F)c(F)c12 | nt | 1.5* | nt | nt | 1.1*
CC(C)CCn1c(O)c(N=Nc2ccccn2)c2ccccc21 | nt | 89 | nt | nt | 89
CON1C(=O)C(=O)N(OC)C(C)(C)C1(C)C | nt | 99 | nt | nt | 96
COc1cccc(/C=C(/C#N)c2ccc(F)cc2)c1OCc1cccc(C(=O)O)c1 | nt | 99 | nt | nt | 101
COC(=O)c1c(C)n(-c2ccc(OC)cc2)c2ccc(O)cc12 | 18* | 91 | 18* | 79 | 43
O=C(/C=C/c1cccc(Cl)c1)c1nc2ccccc2[nH]1 | nt | 0.7* | nt | nt | 1.0*
N#C/C(=C\c1ccc(Sc2ccc(Cl)cc2)o1)c1nc2ccccc2[nH]1 | nt | 53 | nt | nt | 34
CNC(=S)N1CCN(C(=O)C2CCCO2)CC1 (configuration not stated) | nt | 96 | nt | nt | 95
CCOC(=O)c1cnc(SCC(=O)Nc2cc(C(F)(F)F)ccc2N2CCOCC2)nc1N | 47 | 76 | 36* | 65 | 76
COc1ccc2[nH]c(=O)c(CN(C3CCCCC3)C(c3nnnn3Cc3ccco3)C(C)C)cc2c1 (configuration not stated) | 56 | 50 | 96 | 39* | 47
c1ccc(OCCOCCN2CCN(C(c3ccccc3)c3ccccc3)CC2)cc1 | nt | 52 | nt | nt | 58
O=S1(=O)c2ccccc2N=NN1Cc1cc(Cl)cc(Cl)c1 | 78 | 71 | 1.2* | 47* | 80
NC(=O)C1CCN(C(=O)COc2ccc(S(=O)(=O)NCc3ccccc3)cc2Cl)CC1 | nt | 93 | nt | nt | 87
O=S(=O)(c1ccc2nc(SCc3ccc(Cl)cc3)[nH]c2c1)N1CCOCC1 | nt | 84 | nt | nt | 79
CCCCN=C(C)c1c(O)c2ccccc2oc1=O | 93 | 96 | 99 | nt | 82
FC(F)(F)c1nnc(-c2ccccc2)nc1Sc1ccccc1 | nt | 1.6* | nt | nt | 1.3*
O=C(NCc1ccco1)Nc1ccc(Br)cc1 | 95 | 97 | 91 | 98 | 93
CCOc1cc(C(=O)Nc2cc(C)ccn2)cc(OCC)c1OCC | 85 | 36 | 77 | 96 | 37
O=C(c1ccc(Cn2cc(Br)cn2)cc1)N1N=C(C(F)F)CC1(O)C(F)F (configuration not stated) | nt | 98 | nt | nt | 97
O=C(c1ccccc1)c1c[nH]cc1-c1ccccc1 | 94 | 97 | 92 | 96 | 87
SMILES | HUVEC inhibit | HCT116 bCat-KO | H69AR growth 86K | Fibroblast inh | HCT116 PTEN-null
COc1ccc(Nc2nc(-c3sc(NC(C)=O)nc3C)cs2)cc1 | 36 | 95 | 13* | 73 | 95
COc1cc2nc(CN(C)Cc3nc4ccccc4c(=O)[nH]3)[nH]c(=O)c2cc1OC | nt | 103 | nt | nt | 91
Cc1nc(-c2ccccn2)sc1C(=O)Nc1ccc(Cl)c(Cl)c1 | nt | 76 | nt | nt | 78
O=S(=O)(c1ccc2nc(-c3ccccc3)[nH]c2c1)N1CCN(c2ccc(Cl)cc2)CC1 | nt | 0.9* | nt | nt | 0.8*
c1ccc(-n2ncc3c(NCc4ccc5c(c4)OCO5)ncnc32)cc1 | 89 | 83 | 87 | 87 | 86
O=C(Nc1ccc2oc(-c3cccc(F)c3)nc2c1)c1ccccc1F | 64 | 7 | 49 | 103 | 2.4*
CCn1c(N2CCN(C(=S)NCCc3ccccc3)CC2)nc2ccccc21 | nt | 86 | nt | nt | 85
CC1CCCCC1NC(=O)c1ccc2c(c1)[nH]c(=O)n2C1CCCC1 (configuration not stated) | 105 | 88 | 21* | 92 | 83
O=C(c1nn2c(C(F)(F)F)cc(-c3ccco3)nc2c1Br)N1CCCc2ccccc21 | 65 | 66 | 39* | 46* | 80
COc1ccc(OC)c(N2C(N)=C(C#N)C(c3ccc(OC)c(O)c3)C3=C2CC(C)(C)CC3=O)c1 (configuration not stated) | 86 | nt | 16* | 97 | nt
CCCC(=O)Nc1cccc(-c2nc3cc(C)c(C)cc3o2)c1 | 49 | 95 | 14* | 111 | 98
O=C(NCc1ccc2c(c1)OCO2)C1CC(c2ccc(Cl)cc2)=NO1 (configuration not stated) | 95 | 93 | 105 | 105 | 92
CCOC(=O)N1CCN(C(=O)CN(c2ccc(Cl)c(C(F)(F)F)c2)S(C)(=O)=O)CC1 | 107 | 97 | 69 | 97 | 93
c1ccc2[nH]c3cc4ncnc4cc3nc2c1 | nt | 63 | nt | nt | 78
COc1ccc(C(=O)OCCN2CCOCC2)cc1OC | 84 | 83 | 93 | 101 | 78
COc1ccccc1C(=O)NNC(=S)NC(=O)c1ccco1 | nt | 11 | nt | nt | 13
COc1ccccc1-n1cnc(N)c1C(C)=O | 96 | 113 | 88 | 98 | 103
CCOc1ccc(NC(=O)c2ccco2)c([N+](=O)[O-])c1 | nt | 61 | nt | nt | 64
COc1cc(/C=N/Nc2snc(SC)c2C#N)cc(OC)c1OC | 60 | 14 | 24* | 71 | 15
CCOC(=O)N1CCN(C(=O)c2cn(C)c(=O)c3c2c2ccccc2n3C)CC1 | 94 | 84 | 40* | 96 | 66
O=C(Nc1ccccc1-c1nc2ccccc2s1)c1ccco1 | 46 | 71 | 37* | 83 | 65
O=C(NC1CCCC1)c1cnn2c(C(F)(F)F)cc(-c3ccco3)nc12 | 85 | 68 | 33* | 78 | 62
Cc1nn(Cc2cccc(C(=O)NC34CC5CC(CC(C5)C3)C4)c2)c(C)c1Br | 29* | 77 | 98 | 91 | 79
Cc1ccnc(NC(=S)NC(=O)/C=C/c2ccco2)c1 | 64 | 19 | 26* | 72 | 24
CC(Sc1nc(N(C)C)nc(N2CCOCC2)n1)C(=O)Nc1ccccc1 (configuration not stated) | 102 | 109 | 31* | 94 | 95
SMILES | HUVEC inhibit | HCT116 bCat-KO | H69AR growth 86K | Fibroblast inh | HCT116 PTEN-null
O=C(NNC(=S)Nc1ccc(Cl)cc1Cl)C1CC1 | nt | 93 | nt | nt | 99
Cc1nn(-c2ccc(Cl)cc2)c2sc(C(=O)N3CCN(c4ccccn4)CC3)cc12 | 36 | 92 | 21* | 96 | 95
CCCn1c(=O)c(C(=O)NNS(=O)(=O)c2ccc(Cl)cc2)c(O)c2ccccc21 | nt | 94 | nt | nt | 97
CCCCOc1ccccc1NC(=O)c1ccco1 | 94 | 96 | 82 | 99 | 98
Cc1ccc(OCCOCCN(C)C)c(Cl)c1 | nt | 104 | nt | nt | 104
N#C[C@H]1[C@H](c2ccccc2)[C@](C#N)(C(=O)c2ccccc2)[C@@H]2C=Cc3ccccc3N21 | nt | 5.3* | nt | nt | 3.3*
CCc1nn(C(C)C(=O)NCCN2CCN(c3cccc(C)c3C)CC2)c(=O)c2cc3occc3n12 (configuration not stated) | nt | 2.5* | nt | nt | 5
Oc1ccc(Br)cc1-c1nc2cnccn2c1NC1CCCC1 | 80 | 1.3* | 47 | 75 | 1.9*
C/C(=N\Nc1nc(-c2cc(C)ccc2C)cs1)c1cc2c(ccc3ccccc32)oc1=O | nt | 90 | nt | nt | 92
